For six compounds, IC50 results are on record in ChEMBL document CHEMBL1154207, “Protease inhibitors from a water bloom of the cyanobacterium Microcystis aeruginosa” (J Nat Prod, 2009).

Molecules are shown by their SMILES. A value given as a limit tells only on which side of the number the result lay.

Assay [1] is described as follows: Inhibition of trypsin after 30 mins preincubated for 5 mins before addition of substrate. In short, it runs like this:
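Trypsin enzyme solution at 1 mg/mL in 50 mM Tris-HCl/100 mM NaCl/1 mM CaCl₂. Substrate solution was 2 mM N-benzoyl-D,L-arginine-p-nitroanilide in buffer. Test sample in ethanol was diluted with buffer and preincubated with enzyme in buffer for 5 min at 37 °C before substrate addition. Color was read at 405 nm immediately and after 30 min at 37 °C.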

Assay [2] can be described thus: Inhibition of Chymotrypsin after 30 mins preincubated for 5 mins before addition of substrate. In short, it runs like this: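 Chymotrypsin enzyme solution at 1 mg/mL in 50 mM Tris-HCl/100 mM NaCl/1 mM CaCl₂/1 mM HCl. Substrate solution was 2 mM […] in the same buffer. Samples were dissolved in ethanol and diluted in buffer. Enzyme, sample and buffer were preincubated 5 min at 37 °C, then substrate was added. Absorbance at 405 nm was read at once and after 30 min at 37 °C.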

On to `CC[C@H](C)[C@@H]1NC(=O)[C@H](Cc2ccc(O)cc2)N(C)C(=O)[C@H]([C@@H](C)CC)N2C(=O)[C@H](CC[C@H]2O)NC(=O)[C@H](CCCNC(=N)N)NC(=O)[C@@H](NC(=O)[C@@H](COS(=O)(=O)O)OS(=O)(=O)O)[C@@H](C)OC1=O`, for which the IC50 in assay [1] was 2200 nM; in assay [2], greater than 100000 nM.
For the compound `CC[C@H](C)[C@@H]1NC(=O)[C@H](Cc2ccc(OC)c(Cl)c2)N(C)C(=O)[C@H]([C@@H](C)CC)N2C(=O)[C@H](CC[C@H]2O)NC(=O)[C@H](CCCNC(=N)N)NC(=O)[C@@H](NC(=O)[C@@H](COS(=O)(=O)O)OS(=O)(=O)O)[C@@H](C)OC1=O`, the 50% inhibitory concentration (IC50) was 1700 nM in assay [1] and greater than 100000 nM in assay [2].
The like results for `CC[C@H](C)[C@H]1C(=O)N(C)[C@@H](Cc2ccc(OC)c(Cl)c2)C(=O)N[C@@H](C(C)C)C(=O)O[C@H](C)[C@H](NC(=O)[C@H](O)CO)C(=O)N[C@@H](CCCNC(=N)N)C(=O)N[C@H]2CC[C@@H](OC)N1C2=O` were, in that order, 1100 nM and 2800 nM.
`CC[C@H](C)[C@H]1C(=O)N(C)[C@@H](Cc2ccc(OC)c(Cl)c2)C(=O)N[C@@H](C(C)C)C(=O)O[C@H](C)[C@H](NC(=O)[C@H](O)CO)C(=O)N[C@@H](CCCNC(=N)N)C(=O)N[C@H]2CC[C@@H](O)N1C2=O`: the concentration for half-maximal inhibition (IC50) in assay [1] stood at 3500 nM; in assay [2], 19600 nM.
The like results for `CC[C@H](C)[C@@H]1NC(=O)[C@H](Cc2ccc(OC)c(Cl)c2)N(C)C(=O)[C@H]([C@@H](C)CC)N2C(=O)[C@H](CC[C@H]2O)NC(=O)[C@H](CCCNC(=N)N)NC(=O)[C@@H](NC(=O)[C@H](O)COS(=O)(=O)O)[C@@H](C)OC1=O` were, in that order, 700 nM and 18200 nM.
Take `CC[C@H](C)[C@H]1C(=O)N(C)[C@@H](Cc2ccc(O)c(Cl)c2)C(=O)N[C@@H](C(C)C)C(=O)O[C@H](C)[C@H](NC(=O)[C@@H](COS(=O)(=O)O)OS(=O)(=O)O)C(=O)N[C@@H](CCCNC(=N)N)C(=O)N[C@H]2CC[C@@H](O)N1C2=O`: the IC50 in assay [1] is 1200 nM; in assay [2] it was greater than 100000 nM.
